Assay results collected from several papers.
Target: MAP/microtubule affinity-regulating kinase 3 (MARK3, Homo sapiens, UniProt P27448)

The remaining binding of `CCOC(=O)c1cc2cc(-c3cc(C(=O)NCc4ccc(C(=O)O)cc4)nn3C)ccc2[nH]1` is reported as 93% (cell-free assay; competition with immobilised ligand; 0.1 µM).
For `CC/C(=N\NC(=O)NCc1cccc(O)c1)c1ccc(O)c(C)c1O`, the inhibition was -16.8% (enzyme activity; inhibitor; 0.1 µM).
With `CS(=O)(=O)Nc1cccc(-c2csc(NC(=O)CSc3nc4nccnc4c(=O)n3CCc3ccccc3)n2)c1` the inhibition was 1% (enzyme activity; inhibitor; 10 µM).
The remaining activity of `Cc1nn(CC(F)(F)F)cc1Nc1ncc(Br)c(NCCc2cnc[nH]2)n1` is reported as 68% (enzyme activity; inhibitor; radiometric; 1 µM).
For `CNc1cccc2cc(C(=O)Nc3ccc(C(=O)O)cc3)c(=O)[nH]c12`, the inhibition was -10% (enzyme activity; inhibitor; 10 µM).
For `NS(=O)(=O)c1ccc(CNc2nc(Nc3cccc(CN4CCOCC4)c3)ncc2C2CC2)cc1`, the remaining activity was 109% (enzyme activity; inhibitor; radiometric; 1 µM).
`CSc1cccnc1N1CCN(Cc2nc3ccccc3[nH]2)CC1` gave a remaining binding of 98% (cell-free assay; competition with immobilised ligand; 1 µM).
The remaining signal of `Oc1ccc(-c2nc(-c3ccncc3)c(-c3ccc(F)cc3)[nH]2)cc1` is reported as 105% (cell-free assay; 0.5 µM).
For `CN1CC(Oc2cnc(C#N)cc2-c2ccn3nc(NC(=O)C4CC4)cc3c2)C1`, the inhibition was 17% (enzyme activity; inhibitor; 1 µM).
`NS(=O)(=O)c1ccc(CNc2nc(Nc3cccc(NC(=O)N4CCCC4)c3)ncc2Br)cc1` has a remaining activity of 63% (enzyme activity; inhibitor; radiometric; 1 µM).
For `C[C@H](c1ccnc(Nc2nc3ccc(-c4cc(N(C)C)ncn4)cc3[nH]2)c1)N1CCN(C(=O)CC(F)(F)F)CC1`, the remaining binding was 100% (cell-free assay; competition with immobilised ligand; 0.1 µM).
The inhibition of `c1ccc(CNc2nc(N3CCOc4ccccc43)nc3c2CCCC3)cc1` is reported as 3% (target engagement in cells; inhibitor; chemoproteomics; 20 mM).
The activity vs control of `COc1cc(/C=C/C(=O)CC(=O)/C=C/c2ccc(O)c(OC)c2)ccc1O` is reported as 90% (enzyme activity; inhibitor; 1 µM).
For `CCCS(=O)(=O)Nc1ccc(F)c(C(=O)c2c[nH]c3ncc(-c4ccc(Cl)cc4)cc23)c1F`, the inhibition was less than 10% (enzyme activity; inhibitor; 1 µM).
With `Cc1cc(NC(=O)c2cccc(S(F)(F)(F)(F)F)c2)cc(-n2ccn3nc(-c4cccnc4)cc23)c1` the remaining binding was 100% (cell-free assay; competition with immobilised ligand; 1 µM).
`COc1ccc(COc2ccc(Cc3cnc(N)nc3N)cc2OC)cc1` gave a remaining signal of 103% (cell-free assay; 0.5 µM).
The remaining binding of `C[C@H](NC(=O)c1cnc2n1[C@](C)(Cc1ccc(C#N)cc1)C(=O)N2c1cc(Cl)c(F)c(Cl)c1)C(=O)NC1(c2ccccn2)CC1` is reported as 92% (cell-free assay; competition with immobilised ligand; 1 µM).
`Cc1nn(CC(F)(F)F)cc1Nc1nccc(NCCCNC(=O)C2CCC2)n1` has a remaining activity of 126% (enzyme activity; inhibitor; radiometric; 1 µM).
The activity vs control of `FC(F)(F)Oc1cccc(-c2cnc3ccc(-c4ccncc4)nn23)c1` is reported as 91% (enzyme activity; inhibitor; radiometric; 1 µM).
For `CN(C)CC#Cc1ccc(OCCCc2sc(N3CCc4cccc(C(=O)Nc5nc6ccccc6s5)c4C3)nc2C(=O)O)c(F)c1`, the remaining binding was 38% (cell-free assay; competition with immobilised ligand; 1 µM).
`O=C(NCCCNc1nc(Nc2cccc(NC(=O)N3CCCC3)c2)ncc1C1CC1)C1CCC1` gave a remaining activity of 0% (enzyme activity; inhibitor; radiometric; 1 µM).
`CS(=O)(=O)CCNCc1ccc(-c2ccc3ncnc(Nc4ccc(OCc5cccc(F)c5)c(Cl)c4)c3c2)o1` has a remaining signal of 95.9% (cell-free assay; 0.5 µM).
`CN(C)C(=O)Cn1cc(-c2nc(C3(c4ccc(-c5cnc(N)nc5)cc4)CC3)no2)cn1` gave a remaining binding of 100% (cell-free assay; competition with immobilised ligand; 1 µM).
The remaining activity of `O=C(NCCCNc1nc(Nc2cccc(NC(=O)N3CCCC3)c2)ncc1I)c1cccs1` is reported as -4% (enzyme activity; inhibitor; radiometric; 1 µM).
For `Cc1cc(C)c(-n2ccn3nc(-c4cccnc4)cc23)cc1NC(=O)c1cc(C#N)cc(S(F)(F)(F)(F)F)c1`, the remaining binding was 85.1% (cell-free assay; competition with immobilised ligand; 0.1 µM).
The remaining activity of `c1cc(CN2CCOCC2)cc(Nc2ncc(C3CC3)c(NCCc3c[nH]cn3)n2)c1` is reported as 0% (enzyme activity; inhibitor; radiometric; 1 µM).
`COc1cc(Nc2cnc(C#N)c(O[C@H](C)CN(C)C)n2)ncc1-c1cnn(C)c1` gave a remaining activity of 69% (enzyme activity; inhibitor; radiometric; 10 µM).
`Cc1nn(CC(F)(F)F)cc1Nc1ncc(C2CC2)c(NCc2ccc(S(N)(=O)=O)cc2)n1` gave a remaining activity of 111% (enzyme activity; inhibitor; radiometric; 1 µM).
With `COc1cc2ncnc(Nc3ccc(Oc4ccccc4)c(C)c3C)c2cc1OC` the inhibition was -4% (enzyme activity; inhibitor; 1 µM).
